Source: PubChem BioAssay (several laboratories)
Sampled rows, rich in hits. Any-hit rate of the full collection: about 2.2%.
GalR3 antag: GalR3 antagonists in HEK293 cells, primary screen, cell-based, fluorescence readout; 360,000 tested, 0.44% active; inhibition, % at 3 µM; Galanin receptor type 3 (Homo sapiens), O60755; HEK293 GalR3-CNG cAMP membrane potential fluorescence; galR3 body fused to GalR1 C-terminus;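 active = inhibition above the screen-wide average plus 3 SD, cut at about 13% in these data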;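 also: forskolin and galanin both at EC90 stimulate the cells; cAMP rise reported by CNG channel membrane potential dye signal; 0% = forskolin plus galanin with DMSO and 100% = forskolin alone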
Target sequence (O60755 1-299 limits assumed): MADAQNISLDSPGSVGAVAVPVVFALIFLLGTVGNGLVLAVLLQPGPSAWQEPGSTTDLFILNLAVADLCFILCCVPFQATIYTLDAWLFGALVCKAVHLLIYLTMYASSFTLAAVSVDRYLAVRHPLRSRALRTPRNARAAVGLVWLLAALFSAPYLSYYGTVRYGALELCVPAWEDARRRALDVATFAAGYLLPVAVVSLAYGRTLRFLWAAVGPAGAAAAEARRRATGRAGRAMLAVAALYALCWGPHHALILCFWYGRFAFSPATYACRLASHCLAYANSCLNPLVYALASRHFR
FXN GAA850 act: FXN promoter activators, primary screen, cell-based, luciferase luminescence, HEK293 lucGAA850; HEK293 lucGAA850 FXN promoter luciferase reporter, 24 h; percent of 10 µM SAHA response; activation, % at 6 µM; 360,000 tested, 0.56% active; AID 540364, 2011;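 active = activation above the average of all compounds screened plus 3 SD, cutoff fixed separately per campaign, cut at about 7.5% in these data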;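 also: 0% = DMSO wells and 100% = 10 µM SAHA wells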
HIV Env fusion: inhibitors of HIV-1 Env-driven cell-cell fusion, primary screen, HeLa-JRFL effector, CEM21 target cells, luciferase; AID 651610, 2012; inhibition, % at 12.3 µM; 360,000 tested, 1.1% active;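 active = mean replicate inhibition score of at least 50 and every replicate individually at or above 50; inconclusive = only one of the two criteria met; inactive = mean below 50 and not all replicates reaching 50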;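 also: 0% = plate neutral controls and 100% = maraviroc near 300 nM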
NR2E3 ag-1: inhibitors of NR2E3-RetCOR corepressor binding, primary screen, NR2E3 agonist project, biochemical, TR-FRET, GST-NR2E3, biotin-RetCOR; Photoreceptor-specific nuclear receptor (Homo sapiens), Q9Y5X4; 1536-well; inhibition of corepressor binding, % at 4.78 µM; 320,000 tested, 0.12% active; AID 2300, 2010;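 active = percent inhibition above the cutoff of mean plus 3 SD of all tested compounds, set per screening campaign, cut at about 20% in these data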;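 also: 0% = DMSO wells and 100% = biotin wells as full block of FRET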
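Test system – NR2E3–RetCOR corepressor complex · Quantity – NR2E3 fusion 1.35 nM · Buffer or medium – Tris pH 7.5 · Incubation – Compound–protein incubation for 5 h at 4 °C · Technique – TR-FRET, Eu(K)-anti-GST donor, streptavidin-D2 acceptor, ex 340, em 617/671 nm · Evaluation – percent inhibition of 671/617 nm emission ratio versus biotin and DMSO controls · Plate – 1536-well format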
V-ATPase pH: regulators of yeast V-ATPase proton pumping, primary screen, pHLuorin cytosolic pH fluorescence; S. cerevisiae; response, % at 10 µM; 350,000 tested, 0.37% active; in the data active = response mostly above about 7.3%, no sharp cut-off; inactive = mostly below about 5.4%; also: actives read high
NR2E3 ag-2: NR2E3 agonists in two-hybrid cells, primary screen, cell-based, luminescence, CHO-S, Gal4-NCOR/VP16-NR2E3; Photoreceptor-specific nuclear receptor (Homo sapiens), Q9Y5X4; luciferase; inhibition of corepressor binding, % at 3.98 µM; 360,000 tested, 0.35% active;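 active = inhibition above the mean of all tested compounds plus 3 SD, cut at about 70% in these data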;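 also: 0% = DMSO with NR2E3 transfected cells and 100% = cells lacking NR2E3 construct; higher means lower luciferase signal from less NR2E3 corepressor binding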
NR2E3 ag confirm: NR2E3 agonist confirmation in cells, cell-based, luminescence, CHO-S two-hybrid | AID 624378, 2012 | shares compounds with NR2E3 ag-2 | inhibition, % at 3.98 µM | 2,300 tested, 51% active | CHO-S mammalian two-hybrid NR2E3-NCOR, luciferase luminescence;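 active = average inhibition above a cutoff equal to the mean inhibition of all tested compounds plus one SD, cut at about 70% in these data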;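 also: 0% = DMSO in NR2E3 cells and 100% = DMSO in cells lacking NR2E3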
GAL4-VP16 luc: GAL4-VP16 reporter modulators, confirmation, counter-screen for NR2E3 agonist project, cell-based, luminescence, CHO-S, high throughput | shares compounds with NR2E3 ag-2 | CHO-S GAL4-VP16 luciferase reporter | inhibition, % at 3.98 µM | 2,300 tested, 29% active;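 active = mean inhibition above a cutoff equal to the average over all tested compounds plus one standard deviation, cut at about 70% in these data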;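 also: luciferase from a UAS reporter driven by GAL4-VP16 transactivation; 0% = DMSO with VP16-transfected cells and 100% = DMSO with cells lacking VP16; higher means less reporter light so more repression of VP16 activity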
The depositor's hits bear a star; ? = inconclusive; . = no result given; [ ] = remark or other dose.

SMILES	GalR3 antag	FXN GAA850 act	HIV Env fusion	NR2E3 ag-1	V-ATPase pH	NR2E3 ag-2	NR2E3 ag confirm	GAL4-VP16 luc
C/C=C/c1ccc2c(c1)O[C@H](CN(C)C(=O)c1ccccc1F)[C@H](C)CN([C@H](C)CO)S2(=O)=O	.	.	21[16.7 µM]	.	.	.	.	.
O=[N+]([O-])c1nn(-c2ccc3c(c2)OCCO3)n(O)c1=Nc1ccccc1	-4	-14	-10	2	0	95*	83*	77*
COc1cccc(S(=O)(=O)N(C)C[C@@H]2Oc3cc(C#CCC(C)C)ccc3S(=O)(=O)N([C@@H](C)CO)C[C@H]2C)c1	.	.	44[16.7 µM]	.	.	.	.	.
O=C(Cc1ccc(Br)cc1)Nc1ncc([N+](=O)[O-])s1	0	3	-10	1	-1	72*	97*	60
C[C@@H]1CN([C@@H](C)CO)C(=O)c2cccc(NS(=O)(=O)c3ccccc3)c2O[C@@H]1CN(C)S(=O)(=O)c1cccs1	.	.	11[16.7 µM]	.	.	.	.	.
Cn1c(Sc2nc3ccccc3n2C)nc2ccccc21	-4	1	-109	-2	-7	76*	58	19
C=CCn1c(O)c(N=NC(=S)Nc2ccccc2C)c2cc(S(=O)(=O)N3CCOCC3)ccc21	3	3	37	1	0	63	23	26
Nc1cc(=O)[nH]c(SCCOc2ccccc2)n1	-4	0	2	5	-2	2	.	.
CCN(CC)CC(C)(C)C(=O)/C=C/c1ccc(/C=C/C(=O)C(C)(C)CN(CC)CC)cc1	36*	-16	55*	.	-1	103*	96*	56
COc1ccccc1/C=N/NC(=Nc1ccc(C)cc1)c1nc2ccccc2s1	.	.	.	1	.	.	.	.
C[C@H]1CN([C@@H](C)CO)C(=O)Cc2cc(NS(=O)(=O)c3ccc(Cl)cc3)ccc2O[C@@H]1CN(C)Cc1ccc(Oc2ccccc2)cc1	.	.	5[16.7 µM]	.	.	.	.	.
COCCCC1CCN(C(=O)c2cc(COc3ccc(C)nc3)on2)CC1	-3	-4	7	-4	11	62	21	30
Cc1ccc(C(=O)/C=C/c2ccccc2[N+](=O)[O-])cc1	0	3	-11	3	2	-184	.	.
C/C(=N\NC(=S)Nc1cccc(C)c1)c1ccccc1	0	3	-55	-2	5	71*	-18	-78
COc1ccc(Br)cc1Cn1nnc(C(=O)Nc2ccc3c(c2)OCCO3)c1N	2	0	-37	1	-2	56	65	12
O=C1N(c2ccccc2)C[C@@H]2C[C@@H](c3cc4ccccc4o3)N3CCC[C@@]123	-11	-14	76*	.	-1	78*	99*	85*
Cc1ccc(S(=O)(=O)N2[C@@H](c3ccc(C(C)(C)C)cc3)C(C(=O)O)=CC[C@H]2c2cccc(Cl)c2)cc1	-7	-1	-21	.	-1	84*	70	29
C[C@@H]1CN([C@@H](C)CO)C(=O)c2cc(-c3ccc(C#N)cc3)cnc2O[C@@H]1CN(C)CC1CC1	.	.	7[16.7 µM]	.	.	.	.	.
CS(=O)(=O)Nc1cccc(-c2cc(NC=O)c3ncc(-c4ccc(F)c(Cl)c4)n3c2)c1	-4	0	-13	.	.	13	.	.
O=C(NN=C1c2ccccc2-c2ccccc21)c1ccccc1	-8	5	5	-1	2	-8	.	.
CCC(=O)N1C[C@H](C)[C@H](OC)CN(C)C(=O)c2cc(NC(=O)c3cnccn3)ccc2OC[C@H]1C	.	.	-5[16.7 µM]	.	.	.	.	.
